In general, IC50 refers to the concentration needed to halve the response being measured.

Activity calls are given as the source filed them. No cut-off for these calls is given here.

In one assay the test system is MCF7. Kind of assay: Antiproliferative activity against […] human MCF7 cells assessed as inhibition of cell growth incubated for 72 hrs by alamar blue assay. The class given is functional, cell-based. The note with it: MCF7, 72 h. In a few lines: (§1)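 Cells seeded 24 h before treatment (HL-60 4 × 10⁴, MCF-7 5 × 10³ per well), then given medium, vehicle (1% ethanol v/v) or serial dilutions (eight concentrations) for 72 h. Alamar Blue (10% v/v) added for 3–5 h at 37 °C in the dark, fluorescence read at ex 530/em 590 nm. Viability expressed relative to vehicle (100%), IC50 from dose–response curves; three experiments in triplicate.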
In general terms: Resazurin is reduced to fluorescent resorufin, in cell work by metabolically active cells.

The subject of a further assay is HL-60. Kind of assay: Antiproliferative activity against […] human HL-60 cells assessed as inhibition of cell growth incubated for 72 hrs by alamar blue assay. The assay is classed as functional, cell-based. The note with it: HL-60, 72 h. In a few lines: as §1
In a further assay the test system is HT-29. As to the kind of experiment: Antiproliferative activity against combretastatin A-4 resistant human HT-29 cells assessed as inhibition of cell growth incubated for 72 hrs by SRB assay. The class given is functional, cell-based. The note with it: HT-29, 72 h. In a few lines: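 HT-29 (DMEM Glutamax, 10% FBS) seeded at 1 × 10⁴ cells/well, treated after 24 h with vehicle (1% ethanol v/v) or serial dilutions (eight concentrations) for 72 h; viability measured by sulforhodamine B protocol. Percent viability relative to vehicle control, IC50 from dose–response curves; mean of three experiments in triplicate.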
A general note: In SRB staining, fixed cells bind dye roughly in proportion to their protein.

Another assay has as its target Tubulin (Bos taurus) (UniProt Q6B856+Q862L2+Q862F3). As to the kind of experiment: Inhibition of bovine tubulin polymerisation assessed as fold reduction in Vmax at 10 uM measured every 30 secs for 30 mins by spectrophotometric method relative to control. The class given is protein assay.
Assay [1] relates to Panel NCI-60 (60 carcinoma cell lines). Kind of assay: Antiproliferative activity against human panel NCI-60 (60 carcinoma cell lines) assessed as inhibition of cell growth at 10 uM incubated for 72 hrs by SRB assay. The class given is functional, cell-based.

Turning to `COc1cc(N2C(=O)C(Oc3ccccc3)C2c2ccc(SC)cc2)cc(OC)c1OC` (mixture of isomers), the half-inhibitory concentration (IC50) in the assay with MCF7 was 0.152 µM; in the assay with HL-60, 0.388 µM; with HT-29 it was 0.336 µM.
With `CCSc1ccc(C2C(Oc3ccccc3)C(=O)N2c2cc(OC)c(OC)c(OC)c2)cc1` (mixture of isomers), the IC50 with MCF7 is 0.21 µM; in the assay on HL-60, 0.508 µM; with HT-29, 0.632 µM.
`CCOc1ccc(C2C(O)C(=O)N2c2cc(OC)c(OC)c(OC)c2)cc1` (mixture of isomers): the IC50 in the assay on MCF7 was 0.007 µM; with HL-60, 0.011 µM; in the assay with HT-29, 0.015 µM.
For `COc1cc(N2C(=O)C(c3ccccc3)C2c2ccc(O)cc2)cc(OC)c1OC` (mixture of isomers), in that order: more than 50 µM, more than 50 µM and more than 50 µM.
Consider `COc1ccc(C2CC(=O)N2c2cc(OC)c(OC)c(OC)c2)cc1O` (racemic), for which the half-maximal inhibitory concentration (IC50) in the assay with MCF7 is 0.006 µM; in the assay on HL-60 it was 0.008 µM; in the assay with HT-29 it was 0.521 µM.
With `COc1ccc(C2CC(=O)N2c2cc(OC)c(OC)c(OC)c2)cc1` (racemic), the IC50 with HL-60 came to 0.076 µM; in the assay on HT-29 it was 0.065 µM.
In the case of `COc1ccc(C2C(Cl)C(=O)N2c2cc(OC)c(OC)c(OC)c2)cc1` (racemic), the results for the IC50 with MCF7, in the assay on HL-60 and in the assay with HT-29 were 0.056 µM, 0.161 µM and 0.135 µM, respectively.
Consider `C=CC1C(=O)N(c2cc(OC)c(OC)c(OC)c2)C1c1ccc(SC)cc1` (racemic), for which the figures for the 50% inhibitory concentration (IC50) with MCF7, in the assay with HL-60 and with HT-29 were 0.051 µM, 0.061 µM and 0.113 µM, respectively. In addition, the fold change (FC) on Tubulin (Bos taurus) was found to be 3.4.
Consider `COc1cc(N2C(=O)CC2c2ccc(SC)cc2)cc(OC)c1OC` (racemic), for which the 50% inhibitory concentration (IC50) is 0.067 µM with MCF7, 0.069 µM in the assay with HL-60 and 0.108 µM in the assay on HT-29.
Consider `C=CC1C(=O)N(c2cc(OC)c(OC)c(OC)c2)C1c1ccc(SCC)cc1` (racemic), for which the half-maximal inhibitory concentration (IC50) in the assay on MCF7 stood at 0.181 µM; in the assay with HL-60, 0.32 µM; with HT-29 it was 0.257 µM.
As to `COc1cc(N2C(=O)C(C3CC3)C2c2ccc(SC)cc2)cc(OC)c1OC` (racemic), the IC50 in the assay with MCF7 amounted to 0.131 µM; in the assay on HL-60, 0.279 µM; with HT-29 it was 0.204 µM.
In the case of `COc1ccc(C2C(Oc3ccccc3)C(=O)N2c2cc(OC)c(OC)c(OC)c2)cc1` (racemic), the IC50 in the assay with MCF7 worked out at 0.023 µM; in the assay on HL-60 it was 0.019 µM; with HT-29, 0.052 µM.
Regarding `CCOc1ccc(C2C(Oc3ccccc3)C(=O)N2c2cc(OC)c(OC)c(OC)c2)cc1` (racemic), the results for the IC50 with MCF7, in the assay with HL-60 and in the assay on HT-29 were 0.069 µM, 0.494 µM and 0.388 µM, respectively.
On to `CCSc1ccc(C2C(Cl)C(=O)N2c2cc(OC)c(OC)c(OC)c2)cc1` (racemic), for which the IC50 in the assay on MCF7 came to 0.251 µM; in the assay on HL-60 it was 0.385 µM; in the assay with HT-29, 0.238 µM.
Taken in the same sequence, the figures for `COc1ccc(C2C(O)C(=O)N2c2cc(OC)c(OC)c(OC)c2)cc1O` (racemic) were 0.003 µM, 0.005 µM and 0.463 µM.
On to `CCOc1ccc(C2C(Cl)C(=O)N2c2cc(OC)c(OC)c(OC)c2)cc1` (racemic), for which the IC50 is 0.087 µM in the assay with MCF7, 0.209 µM in the assay on HL-60 and 0.203 µM in the assay with HT-29.
Turning to `CCSc1ccc(C2N(c3cc(OC)c(OC)c(OC)c3)C(=O)C2(Cl)Cl)cc1` (racemic), the IC50 in the assay on MCF7 came out at 0.66 µM; with HL-60, 0.481 µM; in the assay on HT-29, 0.554 µM.
As to `CCSc1ccc(C2C(C3CC3)C(=O)N2c2cc(OC)c(OC)c(OC)c2)cc1` (racemic), the IC50 in the assay on MCF7 came to 0.606 µM; with HL-60 it was 0.803 µM; with HT-29 it was 1.56 µM.
For `CCSc1ccc(C2CC(=O)N2c2cc(OC)c(OC)c(OC)c2)cc1` (racemic), in that order: 0.141 µM, 0.204 µM and 0.311 µM.
For `CCSc1ccc(C2C(c3ccccc3)C(=O)N2c2cc(OC)c(OC)c(OC)c2)cc1` (racemic), the half-inhibitory concentration (IC50) is 0.38 µM in the assay on MCF7, 0.43 µM in the assay on HL-60 and 3.14 µM with HT-29.
Taken in the same sequence, the figures for `CCOc1ccc(C2CC(=O)N2c2cc(OC)c(OC)c(OC)c2)cc1` (racemic) were 0.064 µM, 0.088 µM and 0.065 µM.
Taken in the same sequence, the figures for `CCOc1ccc(C2N(c3cc(OC)c(OC)c(OC)c3)C(=O)C2(Cl)Cl)cc1` (racemic) were 0.27 µM, 0.182 µM and 0.325 µM.
For `COc1cc(N2C(=O)C(Cl)C2c2ccc(SC)cc2)cc(OC)c1OC` (racemic), the concentration for half-maximal inhibition (IC50) in the assay on MCF7 was found to be 0.073 µM; in the assay with HL-60 it was 0.522 µM; in the assay with HT-29, 0.137 µM. For the same compound, the inhibition entry in assay [1] was “Active”. Further, on Tubulin (Bos taurus), the fold change (FC) came out at 2.
As to `C=CC1C(=O)N(c2cc(OC)c(OC)c(OC)c2)C1c1ccc(OC)cc1` (racemic), the values for the IC50 with MCF7, in the assay with HL-60 and in the assay on HT-29 were 0.017 µM, 0.033 µM and 0.01 µM, respectively.
Turning to `C=CC1C(=O)N(c2cc(OC)c(OC)c(OC)c2)C1c1ccc(OCC)cc1` (racemic), the IC50 was determined as 0.014 µM in the assay with MCF7, 0.035 µM in the assay with HL-60 and 0.097 µM in the assay on HT-29.
Taken in the same sequence, the figures for `COc1cc(N2C(=O)C(Cl)(Cl)C2c2ccc(SC)cc2)cc(OC)c1OC` (racemic) were 0.291 µM, 0.223 µM and 0.306 µM.
On to `COc1ccc(C2N(c3cc(OC)c(OC)c(OC)c3)C(=O)C2(Cl)Cl)cc1` (racemic), for which the half-inhibitory concentration (IC50) turned out to be 0.133 µM in the assay on MCF7, 0.144 µM in the assay on HL-60 and 0.271 µM with HT-29.
`CCSc1ccc(C2C(O)C(=O)N2c2cc(OC)c(OC)c(OC)c2)cc1` (racemic): the IC50 in the assay with MCF7 came to 0.006 µM; in the assay with HL-60, 0.016 µM; with HT-29 it was 0.012 µM.
Taken in the same sequence, the figures for `CCOc1ccc(C2C(c3ccccc3)C(=O)N2c2cc(OC)c(OC)c(OC)c2)cc1` (racemic) were 0.05 µM, 0.074 µM and 0.075 µM.
`COc1ccc(C2C(O)C(=O)N2c2cc(OC)c(OC)c(OC)c2)cc1` (racemic): the IC50 was determined as 0.004 µM in the assay on MCF7, 0.013 µM with HL-60 and 0.012 µM in the assay on HT-29.
Regarding `COc1ccc([C@@H]2[C@@H](Oc3ccccc3)C(=O)N2c2cc(OC)c(OC)c(OC)c2)cc1O` (relative stereo), the results for the IC50 in the assay on MCF7, in the assay on HL-60 and in the assay with HT-29 were 0.023 µM, 0.007 µM and 0.692 µM, respectively.

The record behind these values is ChEMBL document CHEMBL5252538, “β-Lactam analogues of combretastatin A-4 prevent metabolic inactivation by glucuronidation in chemoresistant HT-29 colon cancer cells” (Eur J Med Chem, 2017).
